Experiment [1] deals with T1, Glycogen synthase kinase-3 beta (Homo sapiens, UniProt P49841). In words: Binding affinity to recombinant GSK3B (unknown origin) assessed as change in melting temperature at 10 uM by DSF assay. In outline: (§1)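 Differential scanning fluorimetry on an in-house panel of 90 recombinant kinases. Stabilization is read as the shift in melting temperature (ΔTm) relative to ligand-free protein. Staurosporine served as the positive control, and binding was also compared against its ΔTm.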
Target sequence in this assay (P49841 whole entry, looked up): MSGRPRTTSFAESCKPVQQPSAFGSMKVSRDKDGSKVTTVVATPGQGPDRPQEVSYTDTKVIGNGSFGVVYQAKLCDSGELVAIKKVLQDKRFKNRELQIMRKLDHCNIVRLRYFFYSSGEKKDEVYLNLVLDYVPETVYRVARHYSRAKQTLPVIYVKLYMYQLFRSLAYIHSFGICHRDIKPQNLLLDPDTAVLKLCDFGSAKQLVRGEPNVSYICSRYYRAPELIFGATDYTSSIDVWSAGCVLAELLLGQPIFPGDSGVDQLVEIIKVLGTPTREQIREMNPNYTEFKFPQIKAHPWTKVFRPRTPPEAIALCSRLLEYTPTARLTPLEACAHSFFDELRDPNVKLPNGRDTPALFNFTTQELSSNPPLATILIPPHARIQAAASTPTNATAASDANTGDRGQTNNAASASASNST

Experiment [2] has as its target T2, Serine/threonine-protein kinase 3 (Homo sapiens) (UniProt Q13188).
T2 sequence (whole entry): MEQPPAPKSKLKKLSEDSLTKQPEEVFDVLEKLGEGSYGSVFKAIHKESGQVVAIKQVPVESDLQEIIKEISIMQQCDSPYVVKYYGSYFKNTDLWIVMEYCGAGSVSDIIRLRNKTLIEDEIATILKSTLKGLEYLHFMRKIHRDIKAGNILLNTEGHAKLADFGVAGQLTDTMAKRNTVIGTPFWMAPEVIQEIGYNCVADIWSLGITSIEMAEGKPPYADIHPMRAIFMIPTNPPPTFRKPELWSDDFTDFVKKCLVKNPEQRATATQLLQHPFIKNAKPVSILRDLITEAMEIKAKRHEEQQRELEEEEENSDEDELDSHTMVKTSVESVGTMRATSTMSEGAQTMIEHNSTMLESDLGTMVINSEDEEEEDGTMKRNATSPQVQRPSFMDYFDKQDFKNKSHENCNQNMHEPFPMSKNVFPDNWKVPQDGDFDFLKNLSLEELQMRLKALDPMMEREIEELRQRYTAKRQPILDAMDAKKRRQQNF
In words: Binding affinity to recombinant STK3 (unknown origin) assessed as change in melting temperature at 10 uM by DSF assay. In outline:
as §1

The test system of experiment [3] is BMP2-inducible protein kinase (Homo sapiens). Description: Binding affinity to recombinant BMP2K (unknown origin) assessed as change in melting temperature at 10 uM by DSF assay.
Experiment [4] concerns the target T3, Bone morphogenetic protein receptor type-2 (Homo sapiens) (UniProt Q13873).
T3 sequence (whole entry): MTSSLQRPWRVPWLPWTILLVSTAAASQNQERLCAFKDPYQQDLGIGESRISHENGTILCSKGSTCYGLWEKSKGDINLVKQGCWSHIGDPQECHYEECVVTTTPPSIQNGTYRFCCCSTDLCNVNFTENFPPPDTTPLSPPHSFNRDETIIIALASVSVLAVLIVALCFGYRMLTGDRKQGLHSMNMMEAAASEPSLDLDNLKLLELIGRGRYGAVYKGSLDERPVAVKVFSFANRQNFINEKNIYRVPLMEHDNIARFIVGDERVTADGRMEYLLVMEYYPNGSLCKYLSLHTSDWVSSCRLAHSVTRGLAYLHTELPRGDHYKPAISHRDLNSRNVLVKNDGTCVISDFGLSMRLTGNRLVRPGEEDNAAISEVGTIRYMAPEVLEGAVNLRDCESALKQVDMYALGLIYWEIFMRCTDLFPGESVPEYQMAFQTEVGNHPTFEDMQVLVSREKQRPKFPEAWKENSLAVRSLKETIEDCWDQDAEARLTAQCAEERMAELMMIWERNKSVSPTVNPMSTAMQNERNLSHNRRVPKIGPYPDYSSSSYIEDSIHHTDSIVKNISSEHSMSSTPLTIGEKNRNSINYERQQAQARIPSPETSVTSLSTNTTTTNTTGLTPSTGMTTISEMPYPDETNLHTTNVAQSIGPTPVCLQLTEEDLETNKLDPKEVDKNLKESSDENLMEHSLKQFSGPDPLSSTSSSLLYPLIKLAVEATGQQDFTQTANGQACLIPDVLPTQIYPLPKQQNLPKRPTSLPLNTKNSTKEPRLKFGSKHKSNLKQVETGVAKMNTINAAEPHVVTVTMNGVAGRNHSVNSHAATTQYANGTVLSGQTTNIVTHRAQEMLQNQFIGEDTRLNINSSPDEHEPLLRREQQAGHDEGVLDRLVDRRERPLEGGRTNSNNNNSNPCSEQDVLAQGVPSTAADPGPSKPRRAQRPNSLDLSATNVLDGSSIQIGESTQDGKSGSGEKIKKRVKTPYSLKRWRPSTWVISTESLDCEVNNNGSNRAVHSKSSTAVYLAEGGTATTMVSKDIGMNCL
Description: Binding affinity to recombinant BMPR2 (unknown origin) assessed as change in melting temperature at 10 uM by DSF assay. The method in brief:
as §1

For experiment [5], the target named is T4, Bone morphogenetic protein receptor type-2 (Homo sapiens, UniProt Q13873).
T4 sequence (Q13873 whole entry): T3 sequence (whole entry)
Description: Inhibition of BMPR2 (174 to end residues) (unknown origin) using MBP as substrate incubated for 60 mins in presence of ATP by ADP Glo assay. The method in brief:
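Enzymatic inhibition of the BMPR2 kinase was read out by ADP-Glo detection of ADP formed, and IC50 values were derived from concentration–response data.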

For experiment [6], the target named is Glycogen synthase kinase-3 alpha (Homo sapiens, UniProt P49840). Description: Inhibition of N-terminal NanoLuc-fused full length GSK3A (unknown origin) transfected in HEK293T cells incubated for 2 hrs in presence of tracer K8 by NanoBRET assay. Format: cell-based. In outline: (§2)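 Cellular target engagement by NanoBRET in intact cells expressing NanoLuc-fused GSK3A or GSK3B, with EC50 values derived from tracer displacement.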
Glycogen synthase kinase-3 alpha, sequence (P49840 whole entry, the tested form may be a part): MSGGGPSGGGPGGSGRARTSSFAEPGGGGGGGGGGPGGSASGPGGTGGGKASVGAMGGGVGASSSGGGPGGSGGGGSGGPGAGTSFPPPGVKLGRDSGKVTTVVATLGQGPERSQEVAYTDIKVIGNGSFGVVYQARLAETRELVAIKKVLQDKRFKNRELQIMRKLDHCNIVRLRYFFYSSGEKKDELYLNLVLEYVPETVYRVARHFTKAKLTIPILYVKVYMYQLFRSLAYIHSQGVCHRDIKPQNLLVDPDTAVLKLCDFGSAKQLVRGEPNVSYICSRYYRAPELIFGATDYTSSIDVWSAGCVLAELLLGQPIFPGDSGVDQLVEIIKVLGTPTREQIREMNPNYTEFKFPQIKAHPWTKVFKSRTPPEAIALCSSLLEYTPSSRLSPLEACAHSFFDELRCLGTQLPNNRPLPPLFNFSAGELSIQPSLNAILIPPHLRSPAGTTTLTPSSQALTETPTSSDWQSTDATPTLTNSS

Experiment [7] addresses T1, Glycogen synthase kinase-3 beta. Description: Inhibition of N-terminal NanoLuc-fused full length intact GSK3B (unknown origin) transfected in HEK293T cells incubated for 2 hrs in presence of tracer K8 by NanoBRET assay. Format: cell-based. The method in brief:
as §2
Target sequence in this assay (P49841 whole entry): as the sequence (P49841 whole entry, looked up) above

The target is the same in experiment [8]. Description: Inhibition of N-terminal NanoLuc-fused full length lysed GSK3B (unknown origin) transfected in HEK293T cells incubated for 2 hrs in presence of tracer K8 by NanoBRET assay. The experiment is classed as cell-based. In outline:
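GSK3B NanoBRET run in the lysed mode, with cells permeabilized by digitonin to bypass compound cell penetration. EC50 values were derived from tracer displacement.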
Target sequence in this assay (P49841 whole entry): as the sequence (P49841 whole entry, looked up) above

Experiment [9] has as its target T5, TGF-beta receptor type-1 (Homo sapiens, UniProt P36897).
T5 sequence (P36897 whole entry): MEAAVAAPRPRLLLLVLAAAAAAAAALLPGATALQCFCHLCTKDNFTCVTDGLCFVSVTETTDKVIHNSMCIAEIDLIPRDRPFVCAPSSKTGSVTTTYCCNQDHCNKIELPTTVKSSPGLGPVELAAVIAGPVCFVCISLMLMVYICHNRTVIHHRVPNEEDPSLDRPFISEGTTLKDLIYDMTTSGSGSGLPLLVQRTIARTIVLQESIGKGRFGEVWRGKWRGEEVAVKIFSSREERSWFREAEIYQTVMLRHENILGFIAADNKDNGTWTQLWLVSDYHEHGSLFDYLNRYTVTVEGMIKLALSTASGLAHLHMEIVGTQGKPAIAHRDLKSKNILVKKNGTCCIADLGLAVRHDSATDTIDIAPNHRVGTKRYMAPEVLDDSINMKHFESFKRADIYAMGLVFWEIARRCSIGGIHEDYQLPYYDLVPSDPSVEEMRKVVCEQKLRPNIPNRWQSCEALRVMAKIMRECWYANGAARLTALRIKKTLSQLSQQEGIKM
Description: Inhibition of ALK5 (unknown origin) assessed as dissociation constant.

The target of experiment [10] is T4, Bone morphogenetic protein receptor type-2. In words: Inhibition of BMPR2 (unknown origin) assessed as dissociation constant by ITC assay. The method in brief: (§3)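 Binding measured by isothermal titration calorimetry against the recombinant BMPR2 kinase domain. Thermodynamic binding parameters, including the dissociation constant, were derived from the titration data.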

For experiment [11], the target named is T3, Bone morphogenetic protein receptor type-2 (Homo sapiens). Description: Binding affinity to BMPR2 (unknown origin) assessed as change in enthalpy by ITC assay. The method in brief: as §3
For experiment [12] the target is unchanged. Description: Binding affinity to BMPR2 (unknown origin) assessed as change in entropy by ITC assay. In outline:
as §3

Regarding `O=C1NCCCCCCNc2nccc(n2)Nc2cc1[nH]n2`, the ΔTm in experiment [1], in experiment [2] and in experiment [3] was greater than 5 °C each time.

In the case of `O=C1NCCc2cccc(c2)Nc2nccc(n2)Nc2cc1[nH]n2`, the ΔTm in [1] was 7.2 °C; in experiment [4] it was 5 °C. Besides, in experiment [5], the IC50 amounted to 0.461 µM.

As for `O=C1NCCCCCNc2nccc(n2)Nc2cc1[nH]n2`, the ΔTm in experiment [1] amounted to 4.9 °C; in [4] it was 4.6 °C. The IC50 in experiment [5] was 0.63 µM; in experiment [6] it was greater than 45 µM; in [7], greater than 45 µM; in [8], 3.5 µM.

On to `N#CCc1ccc(Nc2nccc(Nc3cc(C4CC4)[nH]n3)n2)cc1`, for which the figures for the Kd in [9] and in [10] were 0.324 µM and 0.186 µM, respectively. For the same compound, the ΔTm is 14 °C in experiment [1] and 9.2 °C in experiment [4]. Also, in experiment [11], the deltaH is -9.61 kcal/mol. Also, the deltaS in experiment [12] is -1.97 cal/mol.K. Moreover, the IC50 worked out at 0.0362 µM in experiment [5], 0.004 µM in experiment [6], 0.0038 µM in [7] and 0.0012 µM in [8].

Source of the values: ChEMBL document CHEMBL5247671, “Design and Synthesis of Pyrazole-Based Macrocyclic Kinase Inhibitors Targeting BMPR2” (ACS Med Chem Lett, 2023).
